# Ins promoter up: MIN6 insulin promoter up-regulation; z-score at 5 µM; MIN6 insulin promoter-GFP reporter, high-content imaging; hits give high values; 0.3% of 190,000 active; AID 1625;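 active = z-score above 3 at 5 µM with at least 500 cells counted in the well; inconclusive = wells under 500 cells, flagged as cytotoxic or low count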
# ABCG2 block: blocks JC-1 efflux by human ABCG2 transporter; Q9UNQ0; IgMXP3 cells, flow cytometry; inhibition, % at 6.6 µM; 0.1% of 190,000 active;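 active = inhibition above 80%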;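 also: 0% = DMSO and 100% = nicardipine control wells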
#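 System: two drug-resistant human cell lines, ABCG2 and ABCB1; controls: nicardipine high and DMSO low controls; times: 10 min exposure at 25 °C with rotation, no wash; detection: flow cytometry of retained JC-1 fluorescence; read-out basis: percent efflux inhibition, scaled nicardipine 100% to DMSO 0%; doses: one concentration, 6.6 µM final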
# SDO1 yeast rescue: sdo1-depleted yeast growth rescue; z-score at 10 µM; AID 817; 0.21% of 140,000 active; S. cerevisiae sdo1-depleted JHY4D growth rescue, OD600 30 h; hits give high values; pdr5 snq2 efflux-pump mutant strain;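 active = z-score above 3 at both the 24 hr and the 30 hr optical density reads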;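 also: z-score against mean and SD of all compound wells on the same plate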
# ABCB1 inh: inhibitors of human ABCB1 transporter, ABCG2 counter-screen; 0.067% of 190,000 active; CCRF-Adr cells, JC-1 efflux, flow cytometry; inhibition, % at 6.6 µM; P08183; in the data active = inhibition above about 40%;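 also: 0% = vehicle and 100% = reference inhibitor; higher value means more JC-1 retained so stronger ABCB1 efflux block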
# Target sequence (P08183 whole entry, looked up): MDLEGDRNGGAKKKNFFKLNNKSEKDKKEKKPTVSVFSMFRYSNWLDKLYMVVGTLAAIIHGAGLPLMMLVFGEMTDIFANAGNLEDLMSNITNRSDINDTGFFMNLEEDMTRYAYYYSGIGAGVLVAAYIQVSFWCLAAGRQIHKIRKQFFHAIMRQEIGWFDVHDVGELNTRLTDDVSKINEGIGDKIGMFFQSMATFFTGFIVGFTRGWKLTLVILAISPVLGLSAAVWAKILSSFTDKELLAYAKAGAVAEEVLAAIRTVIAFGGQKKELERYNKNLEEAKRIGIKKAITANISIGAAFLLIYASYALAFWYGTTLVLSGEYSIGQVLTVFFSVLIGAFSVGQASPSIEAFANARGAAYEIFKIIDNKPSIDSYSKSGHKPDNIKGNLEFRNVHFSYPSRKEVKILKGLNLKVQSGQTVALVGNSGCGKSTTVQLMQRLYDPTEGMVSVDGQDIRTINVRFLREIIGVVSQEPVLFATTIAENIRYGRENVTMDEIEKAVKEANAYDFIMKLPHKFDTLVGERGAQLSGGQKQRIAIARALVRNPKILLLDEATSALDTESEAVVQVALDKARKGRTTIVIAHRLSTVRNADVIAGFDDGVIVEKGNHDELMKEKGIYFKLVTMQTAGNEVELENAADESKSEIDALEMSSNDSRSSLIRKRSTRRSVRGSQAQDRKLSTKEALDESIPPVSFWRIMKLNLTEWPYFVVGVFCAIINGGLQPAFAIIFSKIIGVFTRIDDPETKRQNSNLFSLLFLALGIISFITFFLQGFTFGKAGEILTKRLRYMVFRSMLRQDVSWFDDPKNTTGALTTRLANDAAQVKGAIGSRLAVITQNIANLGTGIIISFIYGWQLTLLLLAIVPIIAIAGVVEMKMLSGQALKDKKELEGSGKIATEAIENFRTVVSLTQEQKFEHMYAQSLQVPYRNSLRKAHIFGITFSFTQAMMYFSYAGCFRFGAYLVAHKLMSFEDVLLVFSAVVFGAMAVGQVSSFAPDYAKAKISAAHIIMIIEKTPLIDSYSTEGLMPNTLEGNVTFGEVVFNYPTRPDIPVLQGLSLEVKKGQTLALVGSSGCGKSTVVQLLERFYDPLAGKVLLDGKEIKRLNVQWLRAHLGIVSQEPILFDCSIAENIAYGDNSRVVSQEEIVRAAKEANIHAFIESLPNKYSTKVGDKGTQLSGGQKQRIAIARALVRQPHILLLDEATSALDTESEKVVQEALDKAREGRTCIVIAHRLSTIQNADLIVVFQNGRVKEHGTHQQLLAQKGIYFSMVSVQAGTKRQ
# Autophagy mod: alters autophagy in cells | MEF GFP-LC3 puncta imaging; test concentration mostly 10 µM | calls only at 10 µM (by protocol) | 0.98% of 190,000 active;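 active = percentage of spot-positive cells more than 3 SD above its plate mean, without a fluorescence outlier flag or 80% toxicity; inconclusive = no clear call, values can overlap the other calls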;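 also: spot-positive cell cutoff set from DMSO-treated cells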
# ROMK mod: human ROMK K+ channel modulation, primary screen; B-score at 10 µM; 2% of 130,000 active; Tet-inducible ROMK, thallium flux fluorescence; actives lie on both sides; P48048; AID 1918;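 active = signal ratio slope over the read window, or its plate-corrected B-score, at least 3 SD from the plate mean, either direction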;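 also: B-score of the F/F0 ratio slope over 7 to 12 s after thallium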
# ROMK retest: confirmation of human ROMK potassium channel modulators; shares compounds with ROMK mod; normalized thallium flux (F/F0 slope) at 10 µM; AID 1917; 54% of 3,000 active; ROMK thallium flux, fluorescence ratio; hits give low values;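 active = Flux at 10 µM at least 3 SD below or above vehicle control mean in one or both replicates; inconclusive = no clear call, values can overlap the other calls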
# * marks the source's active call; other numbers are inactive results; i = inactive; ? = inconclusive; · = no result given; + = active, no number. The list is not random: actives were taken first. Their share in the collection is about 2.3%.
SMILES,Ins promoter up,ABCG2 block,SDO1 yeast rescue,ABCB1 inh,Autophagy mod,ROMK mod,ROMK retest
CCN1CCN(C(=O)/C(C#N)=C/c2ccc(OC(F)F)cc2)CC1,0.07,0,·,4,i,-3.6*,0.047*
COc1ccccc1NC(=O)C1CCCN(c2nc(C)cc(C)n2)C1 (stereo not drawn),·,11,-0.34,1,i,-0.51,·
CC(C)c1ccc(/C=N/NC(=O)CC(=O)NC2CCCCC2)cc1,-0.33,3,·,1,i,-9.2*,0.072
CN(C)CC/C=C1\c2cc(F)ccc2CSc2ccccc21,-0.38,1,-0.21,0,i,-3.2*,0.061*
CCC(C)NCCC(=O)Nc1ccc(Cl)c(S(=O)(=O)Nc2ccc(Cl)cc2)c1 (stereo not drawn),1.2,1,·,0,i,-4.1*,0.064*
O=C(O)/C=C/C(=O)NCCCc1ccccc1,-1.1,1,·,0,i,1.4,·
COc1ccc(CNC(=O)CSc2ncn[nH]2)cc1,·,4,0.44,1,i,·,·
Cc1ccc(S(=O)(=O)N2CCC(=O)N(C(COCc3cccc(C(F)(F)F)c3)C(C)C)CC2)cc1 (stereo not drawn),0.63,0,-0.71,3,i,-0.1,·
Cc1cc(N)c2cc(NC(=O)/C=C/c3ccccc3Cl)ccc2n1,-1.9,·,·,·,·,·,0.055*
Cc1cc2cc(CN(Cc3ccco3)C(=O)NCc3ccccc3)c(=O)[nH]c2cc1C,0.28,3,-0.33,1,i,-5.2*,0.059*
Cc1cc(C)c2cc(C(=O)Nc3ccccc3)[nH]c2c1,0.48,·,·,·,·,·,0.079
C[n+]1nc(Nc2ccccc2)sc1-c1ccc(C(=O)O)cc1,0.29,·,·,·,·,·,·
Oc1c(Br)cc(Br)cc1C=Nc1ccc2c(c1)OCCO2,0.75,3,·,0,i,1.9,·
CC(=O)OCC1CCCC2=C(C)C(=O)CCC21COC(C)=O (stereo not drawn),0.01,1,0.12,0,i,0.78,·
COC(C[C@H]1O[C@H]1[C@H](O)[C@H](C)OCc1ccccc1)OC,-0.02,·,·,·,·,·,·
CSc1ccc(/C=C(\NC(=O)c2ccccc2)C(=O)NN)cc1,0.75,·,·,·,·,·,0.074
COc1cccc(/C=c2\sc3nc(-c4cccs4)nn3c2=O)c1OC,0.52,1,-2.1,0,i,·,0.082
CN(C)c1ccc(/C=C(\C#N)C(=O)c2ccccc2)cc1,-0.17,·,·,·,·,·,0.066*
CC(C(=O)NC1CCCc2ccccc21)N1CCN(c2ccc(F)cc2)CC1 (stereo not drawn),-0.05,1,-0.17,-1,i,·,·
CCn1cc([N+](=O)[O-])c(C(=O)Nc2nc3ccc(OC)cc3s2)n1,-0.95,6,·,0,i,-0.44,·
COc1ccc(Cl)cc1NC(=O)CC(C)c1ccccc1 (stereo not drawn),·,54,-1.8,1,i,0.025,·
CC1=NOC(=O)/C1=C\c1ccc(-c2ccccc2Br)o1,·,-4,·,-1,i,-8.7*,0.062*
O=C(COC(=O)CNS(=O)(=O)/C=C/c1ccccc1)Nc1cccc2ccccc12,·,0,·,0,i,0.73,·
CCCCC1CCC(c2nc(-c3cccnc3)no2)CC1 (stereo not drawn),·,3,-0.92,1,i,·,0.08
Cc1ccc(C)c(N2CCN(C(=O)c3ccc(CSc4nc5ccncc5[nH]4)cc3)CC2)c1,-0.83,7,0,1,i,-4.2*,0.072
SMILES,Ins promoter up,ABCG2 block,SDO1 yeast rescue,ABCB1 inh,Autophagy mod,ROMK mod,ROMK retest
CC(=O)Nc1ccc(/C=N/Nc2nc3ccccc3[nH]2)cc1,0.55,0,1.1,0,i,·,·
N#Cc1ccc(-c2cccnc2)nc1SCC(=O)c1ccccc1,2.1,·,·,·,·,·,·
Cc1cccc(N2C(=O)/C(=C\c3ccc(C(=O)O)cc3)c3ccccc3C2=O)c1,-0.3,-1,·,-1,i,-6.4*,0.046*
COCCCNC(=O)CC1C(=O)N(Cc2ccccc2)C(C)c2nc3ccccc3n21 (stereo not drawn),-0.53,1,·,0,i,-4.4*,0.089
CCc1nnc(NC(=O)c2cccnc2SC)s1,0.52,2,·,0,i,0.26,·
Cc1ccc2[nH]c(C(=O)NN=C3CCCCC3)c(-c3ccccc3)c2c1,0.53,1,·,0,i,-0.63,·
COc1cc(CCC(=O)Nc2ccc(Br)c(C(F)(F)F)c2)cc(OC)c1OC,0.09,7,0.24,0,i,0.41,·
N=c1n(Cc2ccccc2)c2ccccc2n1CC(O)c1ccco1 (stereo not drawn),-0.6,23,0.22,2,i,-2.5*,0.061*
COc1cccc(C(c2nnnn2Cc2ccccc2)N2CCN(C3CCCC3)CC2)c1OC (stereo not drawn),-1.6,4,-0.11,1,+,-4.8*,0.054*
COc1ccc(NC(=O)/C(C#N)=C/c2ccc(Sc3nncn3C)c([N+](=O)[O-])c2)cc1,0.57,2,·,0,i,-6.5*,0.036*
CCOC(=O)C1(Cc2ccccc2C(F)(F)F)CCN(C(=O)c2cc(C(C)=O)n[nH]2)CC1,·,1,·,1,i,-0.12,·
Oc1ccc(-c2csc(Nc3ncccn3)n2)cc1,0,0,·,0,i,-0.2,·
CCc1ccc(NC(=O)CSc2nc3cc(C(=O)OC)ccc3c(=O)n2Cc2ccco2)cc1,0.14,10,-1.1,1,i,0.056,·
CCn1ncc(CN2CCCC(C(=O)c3cccc(OC(C)C)c3)C2)c1C (stereo not drawn),0.12,5,·,3,i,0.22,·
O=C(Nc1ccc(Oc2cccc(C(F)(F)F)c2)nc1)c1cccs1,0.13,·,·,·,·,·,0.064*
Fc1ccc(Cn2nnnc2C(c2cccs2)N2CCN(C3CCCCC3)CC2)cc1 (stereo not drawn),1.1,1,·,3,i,-2.2,·
COC(=O)COc1ccc(-c2ccc(F)cc2)cc1C=O,·,3,·,0,i,4.7*,?
c1ccc(CN(CC2=NCCN2)c2ccccc2)cc1,·,3,0.36,0,i,·,·
N#CC1=C(N)SC(N)=C(C#N)C1c1ccc(C(F)(F)F)cc1,0.08,2,-0.59,0,i,-3.5*,0.045*
CCCCC(CC)CNC(=O)CCS(=O)(=O)c1cccc2nonc12 (stereo not drawn),0.21,1,0.01,1,i,·,?
CC(C)Cn1c(N)c(C(=O)COC(=O)C2CC(=O)N(Cc3ccccc3Cl)C2)c(=O)n(C)c1=O (stereo not drawn),-1.1,3,·,0,i,-0.18,·
Nc1c(C=C2C=CC(=O)C=C2)c(=O)nc2snc(SCc3ccccc3)n12,0,·,·,·,·,·,?
COc1ccc(CC2(C)OC(c3ccc(C)c([N+](=O)[O-])c3)=NN2C(C)=O)cc1 (stereo not drawn),-0.73,·,·,·,·,·,·
O=C(NC1CC1)C1CCCN1S(=O)(=O)c1ccc2ccccc2c1 (stereo not drawn),-0.18,7,1.7,1,i,0.15,·

# Screening data from PubChem.
